Data reported in ChEMBL document CHEMBL5705892, “MK-2206, an allosteric Akt inhibitor, enhances antitumor efficacy by standard chemotherapeutic agents or molecular targeted drugs in vitro and in vivo” (Mol Cancer Ther, 2010).
Calls of active or inactive are those of the source. No cut-off for these calls is given here.

How the values were obtained:
A-431 [1] = test: Synergistic antiproliferative activity against human A-431 cells assessed as combination index at ED90 measured after 72 hrs in presence of erlotinib by celltiter-glo assay; assay type: functional
Method in brief: (§1)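 Cells were seeded at 2–3 × 10³ per well in RPMI 1640 with 10% FBS. At 24 h, MK-2206 and the partner drug were added simultaneously at constant concentration ratios spanning each agent's IC₅₀, for 72 h. Growth was read as cellular ATP by CellTiter-Glo. CI was taken from median-effect plots of each agent alone and in combination (Chou–Talalay), at ED₅₀, ED₇₅ and ED₉₀.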

MDA-MB-231 = test: Synergistic antiproliferative activity against human MDA-MB-231 cells assessed as combination index at ED75 measured after 72 hrs in presence of docetaxel by celltiter-glo assay; assay type: functional
Method in brief: (§2)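 Cells grown in RPMI 1640 with 10% heat-inactivated FBS at 37°C, 5% CO₂. Seeded at 2 to 3 × 10³ per well; drugs added 24 h later. […] Viability read as cellular ATP by CellTiter-Glo. CI calculated by Chou–Talalay from median-effect plots at ED50, ED75 and ED90.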

[2] = Toxicity in human SK-OV-3 cells xenografted CB17/icr SCID mouse assessed as body weight loss at 60 to 120 mg/kg, po administered 3 times per week for 2 weeks starting 2 hrs post lapatinib treatment and measured during compound dosing; assay type: organism-based; conditions: in vivo, 336 h, dose 60-120 mg/kg
Method in brief: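 SK-OV-3 cells in 50% Matrigel/PBS injected s.c. into flank of female C.B-17/ICR-scid mice; dosing began after 3 wk, randomized at mean tumour 0.13 cm³ (n = 5). Lapatinib 100 mg/kg p.o. in distilled water 5 d/wk for 2 wk; MK-2206 in 30% Captisol p.o. days 0, 2, 4, 7, 9, 11. Body weight and physical signs monitored.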

[3] = Toxicity in human NCI-H460 cells xenografted CD1 nude mouse assessed as body weight loss at 120 mg/kg, po administered 3 times per week for 2 weeks measured on day 14 to 16 in presence of gemcitabine; assay type: organism-based; conditions: in vivo, 336 h, time 14-16 day
Method in brief: (§3)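 NCI-H460 cells in 50% Matrigel/PBS injected s.c. into flank of CD1-nude mice; randomized at mean tumour 0.2 cm³ (n = 5). MK-2206 in 30% Captisol, 120 mg/kg p.o. days 0, 2, 4, 7, 9, 11. Carboplatin 50 mg/kg i.v. in saline days 0 and 7 (from day 12 after implant), or gemcitabine 100 mg/kg i.v. in saline days 0 and 7 (from day 8). Body weight monitored.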

A-431 [4] = test: Synergistic antiproliferative activity against human A-431 cells assessed as combination index at ED50 measured after 72 hrs in presence of erlotinib by celltiter-glo assay; assay type: functional; method in brief: as §1
NCI-H460 [5] = test: Antitumor activity against human NCI-H460 cells xenografted in CD1 nude mouse assessed as reduction in tumor volume at 120 mg/kg, po administered 3 times per week for 2 weeks by caliper method; assay type: functional, organism-based
Method in brief: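 NCI-H460 cells were injected s.c. in Matrigel/PBS into CD1-nude mice (female in the carboplatin study). Mice were randomized at 0.2 cm³, n = 5. Carboplatin was given at 50 mg/kg or gemcitabine at 100 mg/kg, i.v. in saline, on days 0 and 7. MK-2206 (30% Captisol) was given at 120 mg/kg po on days 0, 2, 4, 7, 9, 11. Tumors measured by caliper twice weekly.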

HCC1954 = test: Synergistic antiproliferative activity against lapatinib pretreated human HCC1954 cells assessed as combination index at ED75 measured after 72 hrs by celltiter-glo assay; assay type: functional
[6] = Toxicity in human NCI-H460 cells xenografted CD1 nude mouse assessed as body weight loss at 120 mg/kg, po administered 3 times per week for 2 weeks measured on day 14 to 16 in presence of carboplatin; assay type: organism-based; conditions: in vivo, 336 h, time 14-16 day; method in brief: as §3
NCI-N87 = test: Synergistic antiproliferative activity against human NCI-N87 cells assessed as combination index at ED90 measured after 96 hrs in presence of lapatinib by celltiter-glo assay; assay type: functional
SK-OV-3 = test: Antitumor activity against human SK-OV-3 cells xenografted in CB17/icr SCID mouse assessed as tumor growth inhibition at 60 to 120 mg/kg, po administered 3 times per week for 2 weeks and measured twice a week during compound dosing by caliper method; assay type: functional, organism-based; conditions: dose 60-120 mg/kg
Method in brief: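 SK-OV-3 cells were implanted s.c. into female C.B-17/ICR-scid mice, which were randomized at 0.13 cm³, n = 5. Lapatinib (water) was given at 100 mg/kg po on days 0–4 and 7–11. MK-2206 (30% Captisol) was given at 60 or 120 mg/kg po on days 0, 2, 4, 7, 9, 11. Tumor volume by calipers twice weekly.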

NCI-H1299 [7] = test: Synergistic antiproliferative activity against human NCI-H1299 cells assessed as fold change in erlotinib IC50 at 1 umol/L measured after 72 hrs in presence of erlotinib by celltiter-glo assay relative to erlotinib alone; assay type: functional; conditions: dose 1 µmol/L
[8] = biological target: RAC-alpha serine/threonine-protein kinase (Homo sapiens) (UniProt P31749); test: Inhibition of AKT in human A-431 cells assessed as reduction in S6 phosphorylation at S240/S244 residues at 5 umol/L measured after 5 hrs in presence of erlotinib by Western blot analysis; assay type: cell-based; conditions: dose 5.0 µmol/L
Chain of RAC-alpha serine/threonine-protein kinase (Homo sapiens) (P31749 whole entry): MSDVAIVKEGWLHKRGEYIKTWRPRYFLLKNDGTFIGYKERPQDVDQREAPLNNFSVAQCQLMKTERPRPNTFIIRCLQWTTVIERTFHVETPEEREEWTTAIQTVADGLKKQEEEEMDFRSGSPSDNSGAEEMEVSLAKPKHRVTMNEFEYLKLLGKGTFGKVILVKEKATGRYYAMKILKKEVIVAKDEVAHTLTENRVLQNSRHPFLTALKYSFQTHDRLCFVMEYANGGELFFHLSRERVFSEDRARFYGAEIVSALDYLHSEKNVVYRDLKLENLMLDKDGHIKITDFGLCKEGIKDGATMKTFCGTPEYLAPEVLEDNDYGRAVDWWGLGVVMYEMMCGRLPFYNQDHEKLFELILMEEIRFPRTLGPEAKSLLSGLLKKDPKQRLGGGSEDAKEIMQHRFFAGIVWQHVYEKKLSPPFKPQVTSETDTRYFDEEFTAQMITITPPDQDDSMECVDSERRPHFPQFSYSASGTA
Method in brief: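 Cells were lysed in Tris-HCl pH 7.5, 150 mM NaCl, 1% Triton X-100 with protease and phosphatase inhibitors. Lysates were run on SDS-PAGE, transferred to nitrocellulose and probed with phospho-specific antibodies.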

NCI-H460 [9] = test: Synergistic antiproliferative activity against human NCI-H460 cells assessed as combination index at ED75 measured after 72 hrs in presence of erlotinib by celltiter-glo assay; assay type: functional
SK-BR-3 = test: Synergistic antiproliferative activity against human SK-BR-3 cells assessed as combination index at ED90 measured after 72 hrs in presence of lapatinib by celltiter-glo assay; assay type: functional
HCC70 [10] = test: Synergistic antiproliferative activity against human HCC70 cells assessed as combination index at ED50 measured after 72 hrs in presence of lapatinib by celltiter-glo assay; assay type: functional; method in brief: as §2
HCC70 [11] = test: Induction of apoptosis in human HCC70 cells assessed as increase in caspase-3/7 activity at 3 umol/L measured after 48 hrs in presence of lapatinib by caspase-glo 3/7 assay relative to control; assay type: functional; conditions: dose 3 µmol/L
Method in brief: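 HCC70 cells were grown in RPMI 1640 with 10% heat-inactivated FBS at 37°C in 5% CO₂. They were exposed for 48 h to MK-2206 (0, 0.03, 0.3, 3 µmol/L), with or without lapatinib (0, 1, 3, 5, 10 µmol/L). Caspase-3/7 activity was read by Caspase-Glo 3/7 luminescence and expressed as fold induction over the DMSO vehicle control. The experiment was run twice, and representative data were reported.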

NCI-H1299 [12] = test: Synergistic antiproliferative activity against human NCI-H1299 cells assessed as combination index at ED50 measured after 72 hrs in presence of erlotinib by celltiter-glo assay; assay type: functional
HCC827 = test: Synergistic antiproliferative activity against human HCC827 cells assessed as combination index at ED75 measured after 72 hrs in presence of erlotinib by celltiter-glo assay; assay type: functional; method in brief: as §2

## Cl.NC1(c2ccc(-c3nc4ccn5c(=O)[nH]nc5c4cc3-c3ccccc3)cc2)CCC1
A-431 [1]
  CI90: 0.14
MDA-MB-231
  CI75: 0.7
[2]
  Activity: Non-Toxic
[3]
  Activity: Non-Toxic
A-431 [4]
  CI50: 0.42
NCI-H460 [5]
  Activity: Active
HCC1954
  CI75: 0.18
[6]
  Activity: Non-Toxic
NCI-N87
  CI90: 0.18
SK-OV-3
  TGI: Active
NCI-H1299 [7]
  Ratio IC50: >7.9
[8]
  inhibition: Active
NCI-H460 [9]
  CI75: 0.23
SK-BR-3
  CI90: 0.09
HCC70 [10]
  CI50: 0.46
HCC70 [11]
  fold change (FC): 7
NCI-H1299 [12]
  CI50: 0.28
HCC827
  CI75: 0.18
